Active and inactive are the calls of the source.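 The calls were made as follows: active = raises 665 nm absorbance to half the iron-handling mutant's effect in both replicates, half-effect dose under 50 µM; inactive = the rest.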
Tests used:
[1] = test system: P. aeruginosa pyoverdine, CAS absorbance 665 nm, 6 h; assay: reduction of P. aeruginosa pyoverdine production, dose response, orthogonal assay for PvdQ inhibitor project, Chrome Azurol S readout, dry powder samples (AID 624033)
Summary of the method: (§1)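 Buffer or medium – CAA medium · Compound dosing – 10-point twofold dilution series, top dose 125 µM · Times – 6 h compound culture, 30 °C, then 30 min CAS dye · Technique – CAS dye absorbance, 665 nm · Controls – PvdQ mutant culture as 100% reference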

[2] = as above; conditions: P. aeruginosa pyoverdine, CAS absorbance 665 nm, 6 h
Summary of the method: as §1

**Q.** With `N#CC(c1ccc(Cl)cc1)c1cccc(Cl)n1` (stereo unspecified) as the molecule, how does the AC50 [1] read?
**A.** 46.4 µM

**Q.** With `COCCOCCC(C#N)c1ccc(F)cc1` (stereo unspecified) as the molecule, how does the outcome [2] read?
**A.** inactive

**Q.** For `N#CC(c1cccc(C(F)(F)F)n1)c1ccc(Cl)cc1F` (stereo unspecified), which AC50 [1] is on record?
**A.** 14.6 µM

**Q.** For `N#CC(c1ccc(Cl)cc1)c1ccc(Cl)cn1` (stereo unspecified), which AC50 [1] is on record?
**A.** 17.7 µM

**Q.** Which outcome [2] does the source give for `CN(C)CCCC(C#N)c1ccc(F)cc1` (stereo unspecified) here?
**A.** inactive

**Q.** For `N#CC(c1cccc(Cl)n1)c1ccc(Cl)cc1F` (stereo unspecified), which AC50 [1] is on record?
**A.** 30.7 µM

**Q.** With `COCCC(C#N)c1ccc(F)cc1` (stereo unspecified) as the molecule, how does the outcome [2] read?
**A.** inactive

**Q.** For `N#CC(c1ccc(Cl)cc1)c1ncccc1Cl` (stereo unspecified), which AC50 [1] is on record?
**A.** 48.3 µM

**Q.** For `CCCCC(C#N)c1ccc(F)cc1` (stereo unspecified), which AC50 [1] is on record?
**A.** 27.7 µM

**Q.** Which AC50 [1] does the source give for `N#CC(c1ccc(Cl)cc1)c1cccc(C(F)(F)F)n1` (stereo unspecified) here?
**A.** 22.9 µM

**Q.** With `N#CC(c1ccc(F)cc1)c1cccc(C(F)(F)F)n1` (stereo unspecified) as the molecule, how does the AC50 [1] read?
**A.** 6.21 µM
